Source: PMC12811664 (Angewandte Chemie (International Ed. in English), 2025)
Numbering of substitutions follows the chain as printed.

What was measured:
DC-SIGN ECD = molecular target: T1, DC-SIGN ECD (Homo sapiens, UniProt Q9NNX6); assay: Plate-based horseradish peroxidase; format: biochemical
T1 sequence (Q9NNX6 64-404): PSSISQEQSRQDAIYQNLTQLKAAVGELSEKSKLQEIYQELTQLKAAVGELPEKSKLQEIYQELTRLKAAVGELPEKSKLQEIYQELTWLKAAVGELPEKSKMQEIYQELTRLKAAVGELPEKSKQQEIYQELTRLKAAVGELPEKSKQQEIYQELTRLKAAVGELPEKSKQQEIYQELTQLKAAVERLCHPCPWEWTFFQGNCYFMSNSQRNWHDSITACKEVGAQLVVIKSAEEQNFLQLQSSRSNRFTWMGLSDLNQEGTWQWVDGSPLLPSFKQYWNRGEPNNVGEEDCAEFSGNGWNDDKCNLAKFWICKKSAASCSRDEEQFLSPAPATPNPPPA
Summary of the method: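 Purified DC-SIGN extracellular domain immobilized on plates. Incubated overnight at 4 °C or room temperature with test compound at 0.5 mM for the screen, or at a concentration series for dose-response (overnight, RT, or varied incubation times). After washing, HRP added; it binds via its own glycans. Bound HRP read by peroxidase activity relative to DMSO control. Hit cutoff ≥50% change. EDTA, mannan and mannose used as controls. Mean of three biological replicates.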

DC-SIGN CRD = molecular target: T2, DC-SIGN CRD (Homo sapiens, UniProt Q9NNX6); assay: Grating-coupled interferometry; format: binding; conditions: mannose-PEG3 sensor; for EC50: EC50, GCI binding response, overnight incubation at RT
T2 sequence (Q9NNX6 253-404): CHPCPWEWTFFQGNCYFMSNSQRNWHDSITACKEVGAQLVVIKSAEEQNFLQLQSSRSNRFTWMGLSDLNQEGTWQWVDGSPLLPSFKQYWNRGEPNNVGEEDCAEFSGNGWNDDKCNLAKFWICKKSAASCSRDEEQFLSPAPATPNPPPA

DC-SIGN ECD K373R = molecular target: T3, DC-SIGN ECD K373R (Homo sapiens, UniProt Q9NNX6, K373R); assay: HRP binding assay with Lys mutant K373R; format: biochemical
T3 sequence (Q9NNX6 64-404 K373R): T1 sequence (Q9NNX6 64-404) with K310R

DC-SIGN ECD K295R = molecular target: T4, DC-SIGN ECD K295R (Homo sapiens, UniProt Q9NNX6, K295R); assay: HRP binding assay with Lys mutant K295R; format: biochemical
T4 sequence (Q9NNX6 64-404 K295R): T1 sequence (Q9NNX6 64-404) with K232R

DC-SIGN ECD K340R = molecular target: T5, DC-SIGN ECD K340R (Homo sapiens, UniProt Q9NNX6, K340R); assay: HRP binding assay with Lys mutant K340R; format: biochemical
T5 sequence (Q9NNX6 64-404 K340R): T1 sequence (Q9NNX6 64-404) with K277R

DC-SIGN CRD wild type = molecular target: T6, DC-SIGN CRD wild type (Homo sapiens, UniProt Q9NNX6); assay: Dynamic light scattering of modified protein; conditions: protein-compound ratios up to 1:10
T6 sequence (Q9NNX6 253-404): T2 sequence (Q9NNX6 253-404)

DC-SIGN CRD M270F = molecular target: T7, DC-SIGN CRD M270F (Homo sapiens, UniProt Q9NNX6, M270F); assay: Dynamic light scattering of modified protein, M270F mutant; conditions: secondary site blocked
T7 sequence (Q9NNX6 253-404 M270F): T2 sequence (Q9NNX6 253-404) with M18F

Compound	screening outcome, activity change compared to the DMSO control (DC-SIGN ECD; 0.5 mM compound, overnight, cutoff ∼50% activity change)	EC50 (DC-SIGN ECD) [µM]	EC50 (DC-SIGN CRD) [µM]	activity (EC50) on mutant compared to the wild type, HRP assay (DC-SIGN ECD K373R)	activity (EC50) on mutant compared to the wild type, HRP assay (DC-SIGN ECD K295R)	activity (EC50) on mutant compared to the wild type, HRP assay (DC-SIGN ECD K340R)	change of protein hydrodynamic size upon modification (DLS) (DC-SIGN CRD wild type)	change of protein hydrodynamic size upon modification (DLS) (DC-SIGN CRD M270F)	IC50 (DC-SIGN ECD) [µM]	time dependency of dose-response after varying incubation times, HRP assay (DC-SIGN ECD; reaction quenched at different time points)	Hill slope (nH), GCI (DC-SIGN CRD)
O=Cc1cc2ccccc2cc1C=O [Compound 30, naphthalene‐2,3‐dicarbaldehyde]	potential inhibitor										
O=C(ON1C(=O)CCC1=O)c1cc(C(F)(F)F)cc(C(F)(F)F)c1 [Compound 11, 2,5-dioxopyrrolidin-1-yl 3,5-bis(trifluoromethyl)benzoate]		30	200	No change in EC50	No change in EC50	No change in EC50	induces oligomerization	lack of oligomerization			
OC[C@H]1OC(O)[C@@H](O)[C@@H](O)[C@@H]1O (stereo partly shown) [mannose, reference compound]									11400		
COc1c(Nc2cc(C(F)(F)F)cc(C(F)(F)F)c2)c(=O)c1=O [Compound 33, 3-((3,5-bis(trifluoromethyl)phenyl)amino)-4-methoxycyclobut-3-ene-1,2-dione]			100	drastically reduced activity	EC50s similar to that of the wild type	EC50s similar to that of the wild type	no increase in size			clear time dependency	≈ 1
